Measurements collected from several papers.
Compare with care: the assays were run in different laboratories.
BCHE: Cholinesterase (BCHE, Homo sapiens, UniProt P06276)
CYSLTR1: Cysteinyl leukotriene receptor 1 (CYSLTR1, Homo sapiens, UniProt Q9Y271)

| Structure (SMILES) | target | effect on | mode | technique | tested at | inhibition |
| --- | --- | --- | --- | --- | --- | --- |
| COc1ccc2c(c1)[nH]c1c(C)nccc12 | DNA dC->dU-editing enzyme APOBEC-3B (Homo sapiens, UniProt Q9UH17) | enzyme activity | inhibitor | fluorescence | 100 µM | 53.6% |
| COc1cc2c(cc1OC)C(=O)C(CC1CCN(Cc3ccccc3)CC1)C2 (centres unmarked) | BCHE | enzyme activity | inhibitor | Ellman | 1 µM | 22.5% |
| CC(C)C[C@H](NC(=O)[C@H](Cc1ccccc1)NC(=O)c1cnccn1)B(O)O | Plasma kallikrein (KLKB1, Homo sapiens, UniProt P03952) | enzyme activity | inhibitor |  | 33 µM | 94.2% |
| CN(CCN1CCC(OC(=O)Nc2ccccc2-c2ccccc2)CC1)C(=O)c1ccc(CN2CCC(C(N)=O)CC2)cc1 | CYSLTR1 | ligand displacement |  | radioligand | 1 µM | -13% |
| COc1ccc(S(=O)(=O)N2CCCCC2)cc1C | CYSLTR1 | ligand displacement |  | radioligand | 10 µM | < 30% |
| CCN(CC)CCCC[C@H](NC(=O)[C@H](CC(C)C)NC(=O)[C@H](C)NC(=O)[C@H](Cc1ccccc1)NC(=O)c1ccc(C(C)(C)C)cc1)C(=O)N[C@@H](CO)C(=O)OC | Melanocortin receptor 4 (MC4R, Homo sapiens, UniProt P32245) | ligand displacement |  | radioligand | 10 µM | 16% |
| C=CCn1c2cc(OC(=O)CCCCN3CCN(Cc4ccccc4F)CC3)ccc2c2ccnc(C)c21 | BCHE | enzyme activity | inhibitor | Ellman | 1 µM | 21% |
| COCc1c(-c2cc3cc(C)cc(OC)c3s2)c2c(N)ncnn2c1CN1CCNC(=O)C1 | Interferon-induced, double-stranded RNA-activated protein kinase (EIF2AK2, Homo sapiens, UniProt P19525) | cell-free assay |  | competition with immobilised ligand | 1 µM | 97.3% |
| C#Cc1n[nH]c2c(-c3cn([C@@H](C)c4ccccc4)c(=O)[nH]c3=O)cc(F)cc12 | Fibroblast growth factor receptor 1 (FGFR1, Homo sapiens, UniProt P11362, V561M) | enzyme activity | inhibitor |  | 0.1 µM | -4.7% |
| C=CCn1c2cc(OC(=O)CCCCCCN3CCN(Cc4ccccc4)CC3)ccc2c2ccnc(C)c21 | BCHE | enzyme activity | inhibitor | Ellman | 1 µM | 36.8% |
| O=C(Nc1cccnn1)N1CCN([C@@H]2CCOc3cc(C(F)(F)F)ccc32)CC1 | CYSLTR1 | ligand displacement |  |  | 20 µM | 6% |
| C#Cc1n[nH]c2c(-c3cn([C@@H](C)c4ccccn4)c(=O)[nH]c3=O)cc(F)cc12 | Fibroblast growth factor receptor 1 (FGFR1, Homo sapiens, UniProt P11362) | enzyme activity | inhibitor |  | 0.1 µM | 5.4% |
| C=CCn1c2cc(OC(=O)CCCCN3CCN(Cc4cccc(C(F)(F)F)c4)CC3)ccc2c2ccnc(C)c21 | BCHE | enzyme activity | inhibitor | Ellman | 1 µM | 40.2% |
| Cn1cc(-c2cc(F)cc(N3CCn4c(cc5c4CCCC5)C3=O)c2CO)cc(Nc2ccc(N3CCN(C4COC4)CC3)cn2)c1=O | Tyrosine-protein kinase Fgr (FGR, Homo sapiens, UniProt P09769) | enzyme activity | inhibitor |  | 0.1 µM | 40% |
